According to ChEMBL document CHEMBL1765047, “Synthesis and in vivo evaluation of (S)-6-(4-fluorophenoxy)-3-((1-[11C]methylpiperidin-3-yl)methyl)-2-o-tolylquinazolin-4(3H)-one, a potential PET tracer for growth hormone secretagogue receptor (GHSR)” (Bioorg Med Chem, 2011):

How the values were obtained:
Brain [1] = test: Drug uptake in CD1 mouse brain at 0.1 mCi, iv after 10 mins by gamma scintillation counting; format: ADME, organism-based; conditions: in vivo
Procedure, shortened: (§1)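 Baseline regional brain study in male CD1 mice (23-28 g) injected via tail vein with 0.1 mCi tracer in 0.2 mL saline (~4000 mCi/μmol). Killed at 10, 30, 60 or 90 min; brain regions dissected on ice, weighed and gamma-counted with injectate standards. Reported as %ID/g tissue, mean ± SD, n=3.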

Cerebellum [2] = test: Drug uptake in CD1 mouse cerebellum at 0.1 mCi, iv after 30 mins by gamma scintillation counting; format: ADME, organism-based; conditions: in vivo, 0.5 h; procedure, shortened: as §1
Hypothalamus [3] = test: Drug uptake in CD1 mouse hypothalamus at 0.1 mCi, iv after 30 mins by gamma scintillation counting; format: ADME, organism-based; conditions: in vivo, 0.5 h; procedure, shortened: as §1
Hippocampus [4] = test: Drug uptake in CD1 mouse hippocampus at 0.1 mCi, iv after 30 mins by gamma scintillation counting; format: ADME, organism-based; conditions: in vivo, 0.5 h; procedure, shortened: as §1
Cortex [5] = test: Drug uptake in CD1 mouse cortex at 0.1 mCi, iv after 30 mins by gamma scintillation counting; format: ADME, organism-based; conditions: in vivo, 0.5 h; procedure, shortened: as §1
Brain [6] = test: Drug uptake in CD1 mouse brain at 0.1 mCi, iv after 30 mins by gamma scintillation counting; format: ADME, organism-based; conditions: in vivo, 0.5 h; procedure, shortened: as §1
Cerebellum [7] = test: Drug uptake in CD1 mouse cerebellum at 0.1 mCi, iv after 60 mins by gamma scintillation counting; format: ADME, organism-based; conditions: in vivo, 1 h; procedure, shortened: as §1
Hypothalamus [8] = test: Drug uptake in CD1 mouse hypothalamus at 0.1 mCi, iv after 60 mins by gamma scintillation counting; format: ADME, organism-based; conditions: in vivo, 1 h; procedure, shortened: as §1
Hippocampus [9] = test: Drug uptake in CD1 mouse hippocampus at 0.1 mCi, iv after 60 mins by gamma scintillation counting; format: ADME, organism-based; conditions: in vivo, 1 h; procedure, shortened: as §1
Cortex [10] = test: Drug uptake in CD1 mouse cortex at 0.1 mCi, iv after 60 mins by gamma scintillation counting; format: ADME, organism-based; conditions: in vivo, 1 h; procedure, shortened: as §1
Brain [11] = test: Drug uptake in CD1 mouse brain at 0.1 mCi, iv after 60 mins by gamma scintillation counting; format: ADME, organism-based; conditions: in vivo, 1 h; procedure, shortened: as §1
Cerebellum [12] = test: Drug uptake in CD1 mouse cerebellum at 0.1 mCi, iv after 90 mins by gamma scintillation counting; format: ADME, organism-based; conditions: in vivo, 1.5 h; procedure, shortened: as §1
Hypothalamus [13] = test: Drug uptake in CD1 mouse hypothalamus at 0.1 mCi, iv after 90 mins by gamma scintillation counting; format: ADME, organism-based; conditions: in vivo, 1.5 h; procedure, shortened: as §1
Hippocampus [14] = test: Drug uptake in CD1 mouse hippocampus at 0.1 mCi, iv after 90 mins by gamma scintillation counting; format: ADME, organism-based; conditions: in vivo, 1.5 h; procedure, shortened: as §1
Cortex [15] = test: Drug uptake in CD1 mouse cortex at 0.1 mCi, iv after 90 mins by gamma scintillation counting; format: ADME, organism-based; conditions: in vivo, 1.5 h; procedure, shortened: as §1
Brain [16] = test: Drug uptake in CD1 mouse brain at 0.1 mCi, iv after 90 mins by gamma scintillation counting; format: ADME, organism-based; conditions: in vivo, 1.5 h; procedure, shortened: as §1
[17] = Lipophilicity, log D of the compound; format: physicochemical; conditions: octanol/water
Procedure, shortened: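 Computed in silico rather than measured experimentally, for pH 7.4 (log D7.4), using a log P/log D prediction program.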

Blood [18] = test: Drug uptake in CD1 mouse blood at 0.1 mCi, iv after 10 mins by gamma scintillation counting; format: ADME, organism-based; conditions: in vivo
Procedure, shortened: (§2)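 Baseline whole-body distribution in male CD1 mice (23-28 g). Tracer 0.1 mCi in 0.2 mL saline (~4000 mCi/μmol) into lateral tail vein. Cervical dislocation at 10, 30 or 90 min; organs dissected on ice, weighed, gamma-counted alongside injectate aliquots as standards. Reported as %ID/g tissue, mean ± SD, n=5.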

Heart = test: Drug uptake in CD1 mouse heart at 0.1 mCi, iv after 10 mins by gamma scintillation counting; format: ADME, organism-based; conditions: in vivo; procedure, shortened: as §2
Lung = test: Drug uptake in CD1 mouse lung at 0.1 mCi, iv after 10 mins by gamma scintillation counting; format: ADME, organism-based; conditions: in vivo; procedure, shortened: as §2
[19] = Drug uptake in CD1 mouse adrenal at 0.1 mCi, iv after 10 mins by gamma scintillation counting; format: ADME, organism-based, Adrenal gland; conditions: in vivo; procedure, shortened: as §2
[20] = Drug uptake in CD1 mouse testis at 0.1 mCi, iv after 10 mins by gamma scintillation counting; format: ADME, organism-based; conditions: in vivo; procedure, shortened: as §2
Muscle tissue = test: Drug uptake in CD1 mouse muscle at 0.1 mCi, iv after 10 mins by gamma scintillation counting; format: ADME, organism-based; conditions: in vivo; procedure, shortened: as §2
Liver = test: Drug uptake in CD1 mouse liver at 0.1 mCi, iv after 10 mins by gamma scintillation counting; format: ADME, organism-based; conditions: in vivo; procedure, shortened: as §2
Blood [21] = test: Drug uptake in CD1 mouse blood at 0.1 mCi, iv after 30 mins by gamma scintillation counting; format: ADME, organism-based; conditions: in vivo, 0.5 h; procedure, shortened: as §2

Cc1ccccc1-c1nc2ccc(Oc3ccc(F)cc3)cc2c(=O)n1C[C@H]1CCCN([11CH3])C1
Drug uptake (Brain [1]): 0.54 % ID/g | Drug uptake (Cerebellum [2]): 0.56 % ID/g | Drug uptake (Hypothalamus [3]): 0.58 % ID/g | Drug uptake (Hippocampus [4]): 0.59 % ID/g | Drug uptake (Cortex [5]): 0.6 % ID/g | Drug uptake (Brain [6]): 0.57 % ID/g | Drug uptake (Cerebellum [7]): 0.59 % ID/g | Drug uptake (Hypothalamus [8]): 0.74 % ID/g | Drug uptake (Hippocampus [9]): 0.71 % ID/g | Drug uptake (Cortex [10]): 0.65 % ID/g | Drug uptake (Brain [11]): 0.62 % ID/g | Drug uptake (Cerebellum [12]): 0.59 % ID/g | Drug uptake (Hypothalamus [13]): 0.86 % ID/g | Drug uptake (Hippocampus [14]): 0.65 % ID/g | Drug uptake (Cortex [15]): 0.66 % ID/g | Drug uptake (Brain [16]): 0.54 % ID/g | logD [17]: 4.1 | Drug uptake (Blood [18]): 2.14 % ID/g | Drug uptake (Heart): 5.11 % ID/g | Drug uptake (Lung): 26.44 % ID/g | Drug uptake [19]: 15.57 % ID/g | Drug uptake [20]: 1.07 % ID/g | Drug uptake (Muscle tissue): 3.79 % ID/g | Drug uptake (Liver): 18.63 % ID/g | Drug uptake (Blood [21]): 1.87 % ID/g
